The record followed here is ChEMBL document CHEMBL2069207, “Polyhydroxylated steroidal glycosides from Paris polyphylla” (J Nat Prod, 2012).

The source made the active and inactive calls. The rule behind the calls is not given here.

The first test has as its system CCRF-CEM. The test can be described thus: Cytotoxicity against human CCRF-CEM cells at 100 uM by XTT assay. The format is functional, cell-based. The essentials: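 Human CCRF-CEM leukemia cells; single fixed concentration of 100 μM. Proliferation inhibition was read by XTT assay and expressed as inhibition rate. Viability was referenced to an equivalent DMSO concentration as negative control. Doxorubicin served as positive control.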
In general terms: Formazan colour is commonly taken as a measure of viable cells.
Consider `CC1=CO[C@@]2(O[C@H]3C[C@H]4[C@@H]5CC=C6C[C@@H](O)C[C@@H](O[C@@H]7O[C@H](CO)[C@@H](O)[C@H](O[C@@H]8OC[C@@H](O)[C@H](O)[C@H]8O)[C@H]7O[C@@H]7O[C@@H](C)[C@H](O)[C@@H](O)[C@H]7O)[C@]6(C)[C@H]5CC[C@]4(C)[C@H]3[C@@H]2CO[C@@H]2O[C@H](CO)[C@H](O)[C@H](O)[C@H]2O)[C@@H](O)[C@H]1O[C@@H]1O[C@H](C)[C@H](O)[C@H](O)[C@H]1O`, for which the outcome was inactive. Regarding `C=C1CO[C@@]2(O[C@H]3C[C@H]4[C@@H]5CC=C6C[C@@H](O)C[C@@H](O[C@@H]7O[C@H](CO)[C@@H](O)[C@H](O[C@@H]8OC[C@@H](O)[C@H](O)[C@H]8O)[C@H]7O[C@@H]7O[C@@H](C)[C@H](O)[C@@H](O)[C@H]7O)[C@]6(C)[C@H]5CC[C@]4(C)[C@H]3[C@@H]2CO[C@@H]2O[C@H](CO)[C@H](O)[C@H](O)[C@H]2O)[C@@H](O)[C@H]1O[C@@H]1O[C@H](C)[C@H](O)[C@H](O)[C@H]1O`, the result was inactive. Turning to `CC(C)(O)C(O)CC[C@](C)(O)[C@H]1CC[C@@]2(O)C3=CC(=O)[C@@H]4C[C@@H](O)[C@@H](O)C[C@]4(C)[C@H]3CC[C@]12C` (some centres not stated), the outcome was inactive. As to `CC(C)(O)CC[C@@H](O)[C@](C)(O)[C@H]1CC[C@@]2(O)C3=CC(=O)[C@@H]4C[C@@H](O)[C@@H](O)C[C@]4(C)[C@H]3CC[C@]12C`, the result was inactive. As for `CC1=CO[C@@]2(O[C@H]3C[C@H]4[C@@H]5CC=C6C[C@@H](O)C[C@@H](O[C@@H]7O[C@H](CO)[C@@H](O)[C@H](O[C@@H]8OC[C@@H](O)[C@H](O)[C@H]8O)[C@H]7O[C@@H]7O[C@@H](C)[C@H](O)[C@@H](O)[C@H]7O)[C@]6(C)[C@H]5CC[C@]4(C)[C@H]3[C@@H]2CO)[C@@H](O)[C@H]1O[C@@H]1O[C@H](C)[C@H](O)[C@H](O)[C@H]1O`, the outcome was inactive. In the case of `C[C@@H]1O[C@@H](O[C@H]2[C@H](O[C@@H]3C[C@H](O)CC4=CC[C@H]5[C@@H]6C[C@@H]7O[C@@]8(OC[C@H](C)[C@H](O[C@@H]9O[C@H](C)[C@H](O)[C@H](O)[C@H]9O)[C@@H]8O)[C@@H](CO)[C@@H]7[C@@]6(C)CC[C@@H]5[C@]43C)O[C@H](CO)[C@@H](O)[C@@H]2O[C@@H]2OC[C@@H](O)[C@H](O)[C@H]2O)[C@H](O)[C@H](O)[C@H]1O`, the result was inactive.

The next test relates to CCRF-CEM. The test can be described thus: Cytotoxicity against human CCRF-CEM cells by XTT assay. The format is functional, cell-based. The essentials: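 CCRF-CEM human leukemia cells were exposed to 0.001 to 100 μM to build dose–response curves, read by XTT proliferation assay. IC50 was taken from the curves. Only agents giving at least 80% inhibition in a 100 μM screen were taken forward. An equivalent DMSO concentration was the negative control and viability reference, and doxorubicin was the positive control.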
In general, IC50 refers to the concentration needed to halve the response being measured. A lower IC50 goes with greater potency. `C[C@H](CCC1(O)OC2CC3C4CC=C5C[C@@H](O[C@@H]6O[C@H](CO)C(O[C@@H]7O[C@@H](CO)[C@H](O)[C@H]7O)[C@@H](O)[C@H]6O[C@@H]6O[C@@H](C)[C@H](O)[C@@H](O)[C@H]6O)CC[C@]5(C)C4CC[C@]3(C)C2[C@@H]1C)CO[C@@H]1O[C@H](CO)[C@@H](O)[C@H](O)[C@H]1O` (some centres not stated) [PARISAPONIN I] yielded an IC50 of 1230 nM.

The compound `C[C@H](CC[C@@]1(O)O[C@H]2C[C@H]3[C@@H]4CC=C5C[C@@H](O[C@@H]6O[C@H](CO)[C@@H](O)[C@H](O[C@@H]7O[C@H](CO)[C@@H](O)[C@H](O)[C@H]7O)[C@H]6O[C@@H]6O[C@@H](C)[C@H](O)[C@@H](O)[C@H]6O)CC[C@]5(C)[C@H]4CC[C@]3(C)[C@H]2[C@@H]1C)CO[C@@H]1O[C@H](CO)[C@@H](O)[C@H](O)[C@H]1O` returned an IC50 of 1770 nM.

Regarding `COc1cccc2c1C(=O)c1c(O)c3c(c(O)c1C2=O)C[C@@](O)(C(=O)CO)C[C@@H]3O[C@H]1C[C@H](N)[C@H](O)[C@H](C)O1` [DOXORUBICIN], the IC50 stood at 2140 nM. The IC50 values of the last two compounds are within 1.5-fold of each other.

For `C[C@H](CC[C@@]1(O)O[C@H]2C[C@H]3[C@@H]4CC=C5C[C@@H](O[C@@H]6O[C@H](CO)[C@@H](O[C@@H]7O[C@@H](CO)[C@H](O)[C@H]7O)[C@H](O)[C@H]6O[C@@H]6O[C@@H](C)[C@H](O)[C@@H](O)[C@H]6O)CC[C@]5(C)[C@H]4CC[C@]3(C)[C@@]2(O)[C@@H]1C)CO[C@@H]1O[C@H](CO)[C@@H](O)[C@H](O)[C@H]1O` [PARISYUNNANOSIDE A], inhibition was half-maximal at 6680 nM (IC50). Turning to `CC1=C(CC[C@@H](C)CO[C@@H]2O[C@H](CO)[C@@H](O)[C@H](O)[C@H]2O)O[C@H]2C[C@H]3[C@@H]4CC=C5C[C@@H](O[C@@H]6O[C@H](CO)[C@@H](O[C@@H]7O[C@@H](C)[C@H](O[C@@H]8O[C@@H](C)[C@H](O)[C@@H](O)[C@H]8O)[C@@H](O)[C@H]7O)[C@H](O)[C@H]6O[C@@H]6O[C@@H](C)[C@H](O)[C@@H](O)[C@H]6O)CC[C@]5(C)[C@H]4CC[C@]3(C)[C@@H]12`, the IC50 is 6520 nM.

The compound `C[C@H](CC[C@@]1(O)O[C@H]2C[C@H]3[C@@H]4CC=C5C[C@@H](O[C@@H]6O[C@H](CO)[C@@H](O[C@@H]7O[C@@H](C)[C@H](O[C@@H]8O[C@@H](C)[C@H](O)[C@@H](O)[C@H]8O)[C@@H](O)[C@H]7O)[C@H](O)[C@H]6O[C@@H]6O[C@@H](C)[C@H](O)[C@@H](O)[C@H]6O)CC[C@]5(C)[C@H]4CC[C@]3(C)[C@H]2[C@@H]1C)CO[C@@H]1O[C@H](CO)[C@@H](O)[C@H](O)[C@H]1O` [DICHOTOMIN] yielded an IC50 of 590 nM.
